From PubChem BioAssay
The list is not random: actives were taken first. Their share in the collection is about 2.3%.
ABCB1 inh – ABCB1 efflux pump inhibitors, primary screen, cell-based, multiplex, flow cytometry, ABCG2 counter-screen. ATP-dependent translocase ABCB1 (Homo sapiens), P08183. CCRF-Adr cells, JC-1 efflux. inhibition, % at 6.6 µM. actives 0.067% (n = 190,000). AID 1326, 2008; in the data active = inhibition above about 40%;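 note: higher value means more JC-1 retained so stronger ABCB1 efflux block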
Arbovirus inh – antivirals against arbovirus infection, primary screen, cell-based, full library, 10K replicate subset | arbovirus infection cell-based antiviral screen | inhibition, % at 10 µM | actives 0.37% (n = 200,000); in the data active = inhibition above about 30%
RAM inhibit – inhibitors of the yeast RAM network, primary screen, dse1pr::URA3 reporter, 5-FOA selection. S. cerevisiae dse1pr::URA3 reporter, 5-FOA growth OD615, 2 d; analog-sensitive cbk1-as2 kinase mutant strain. inhibition, % at 50 µM. actives 1.8% (n = 190,000). AID 868, 2007;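 active = inhibition above a set limit, 3 SD over mean compound inhibition, cut at about 8.4% in these data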;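 note: inhibition rescues growth on 5-FOA so higher OD means more RAM inhibition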
ABCG2 inh – ABCG2 efflux pump inhibitors, primary screen, multiplex with ABCB1, IgMXP3 cells, flow cytometry; Broad substrate specificity ATP-binding cassette transporter ABCG2 (Homo sapiens), Q9UNQ0; JC-1 efflux; inhibition, % at 6.6 µM; actives 0.1% (n = 190,000);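 active = inhibition above 80%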
Target sequence (Q9UNQ0 whole entry, looked up): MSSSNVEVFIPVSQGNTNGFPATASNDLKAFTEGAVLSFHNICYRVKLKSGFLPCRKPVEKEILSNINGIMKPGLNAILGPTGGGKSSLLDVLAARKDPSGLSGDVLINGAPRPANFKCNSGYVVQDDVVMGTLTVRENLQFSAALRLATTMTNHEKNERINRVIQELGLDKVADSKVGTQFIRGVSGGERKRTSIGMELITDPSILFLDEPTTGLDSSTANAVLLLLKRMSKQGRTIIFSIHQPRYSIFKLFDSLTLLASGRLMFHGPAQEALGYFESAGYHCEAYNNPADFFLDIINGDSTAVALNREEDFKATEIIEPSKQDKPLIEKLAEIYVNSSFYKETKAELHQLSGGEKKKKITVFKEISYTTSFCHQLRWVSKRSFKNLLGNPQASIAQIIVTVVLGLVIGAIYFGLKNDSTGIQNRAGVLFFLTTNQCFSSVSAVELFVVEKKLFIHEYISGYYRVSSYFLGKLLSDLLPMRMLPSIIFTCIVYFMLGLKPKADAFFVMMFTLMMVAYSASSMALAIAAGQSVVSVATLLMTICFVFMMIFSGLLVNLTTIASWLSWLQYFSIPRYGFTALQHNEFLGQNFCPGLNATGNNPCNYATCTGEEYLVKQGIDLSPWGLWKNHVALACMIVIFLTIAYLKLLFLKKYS
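Assay system – ABCG2 IgMXP3 and barcoded ABCB1 CCRF-Adr cell mix · Input – 3 million cells/mL in well · Reagent – JC-1 fluorescent substrate · Compound – single test compound dose, 6.6 µM final · Timing – 10 min exposure at 25 °C with rotation, no wash · Detection – flow cytometry of retained JC-1 fluorescence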
RAM efflux-def – 5-FOA growth of efflux-deficient control yeast, dose response, counter-screen for RAM network inhibitor project, S. cerevisiae, OD615; shares compounds with RAM inhibit; S. cerevisiae efflux-deficient reporter strain, 5-FOA growth OD615, 2 days; max inhibition, %; 1,200 tested, under 10 active; AID 1305, 2008; call rule not given here
Of the large screens only hits and unclear results are named; the others gave an inactive call (follow-up assays come after a bar, where shown).

O=C(Nc1ccc(OC(=O)N2CCCCC2)cc1)N1CCOCC1	none
CCOP(=O)(OCC)C(Nc1cccc(C(F)(F)F)c1)c1ccc(Br)cc1 (stereo unspecified)	RAM inhibit 12 | RAM efflux-def inactive
O=C(c1ccco1)c1cn(Cc2ccc(Cl)cc2)c2ccccc12	RAM inhibit 11
CC(O)(CS(=O)(=O)c1cccc(C(F)(F)F)c1)C(=O)Nc1ccc(C(F)(F)F)cc1 (stereo unspecified)	none
CCCCCn1c(=O)c(C(=O)Nc2cnccn2)c(O)c2ccccc21	RAM inhibit 12 | RAM efflux-def inactive
COc1ccc(C(=O)Oc2cccc3cccnc23)cc1S(=O)(=O)N1CCOCC1	none
Cc1ccc(/C=C/C2=NN(Cc3ccc(Cl)c(Cl)c3)C(=O)CC2)cc1	RAM inhibit 12 | RAM efflux-def inactive
COc1ccccc1OCCCn1cc(C(=O)c2ccco2)c2ccccc21	RAM inhibit 10
Fc1ccc(C2=CCN(C(c3cccs3)c3nnnn3CCc3ccccc3)CC2)cc1 (stereo unspecified)	RAM inhibit 10
CCN(CC)c1ccc(CN(C)CCc2ccc(OC)c(OC)c2)cc1	none
CN(C)C(=O)Oc1ccc(OC(=O)c2ccccc2)cc1	none
CCOC(=O)C(O)(c1ccc(N(CC)S(=O)(=O)c2ccc(C)cc2)cc1)C(F)(F)F (stereo unspecified)	none
Cn1cc(C(=O)Cc2ccccc2)c2ccccc21	none
COc1cc(C(=S)N2CCOCC2)cc(OC)c1OC(=O)Cc1ccccc1	none
O=C1C2CCCC1C(N1CCCC1)CC2 (stereo unspecified)	none
N#CC1=C(N)Oc2c(c(=O)oc3ccccc23)C1c1cccnc1 (stereo unspecified)	none
Cc1cc(C)nc(NC2=NCCS2)n1	none
CCCn1c(C)cc(C=O)c1C	none
O=[N+]([O-])/C=C/c1c(OCc2ccccc2)ccc2ccccc12	RAM inhibit 13 | RAM efflux-def inactive
Cc1ccc(N2C(=O)NC(=O)/C(=C\c3ccoc3)C2=O)cc1	none
CN(C)c1ccc(/C=C/C=C2/C(=O)NC(=O)N(c3ccccc3)C2=O)cc1	RAM inhibit 26 | RAM efflux-def inactive
O=P(NC(c1ccccc1)c1ccccc1)(Oc1ccccc1)Oc1ccccc1	RAM inhibit 9.3
COCCCn1c(-c2ccc(OC)cc2)cc(C(=O)NC2CCCCCCC2)c1C	RAM inhibit 11
COc1ccc(OC)c(NP(=O)(Oc2ccc(Cl)cc2)Oc2ccc(Cl)cc2)c1	RAM inhibit 11
CCOC(=O)C(=CNc1ccc(C(O)(C(=O)OCC)C(F)(F)F)cc1C)C(=O)OCC (stereo unspecified)	RAM inhibit 8.7
CCCCCn1c(=O)c(C(=O)Nc2nc(CC(=O)OCC)cs2)c(O)c2ccccc21	RAM inhibit 25 | RAM efflux-def inactive
O=C(Oc1c(Cl)cc(Cl)c2ccccc12)N1CCCCC1	RAM inhibit 10
CCOC(=O)c1c(-c2ccc(OC)cc2)oc2ccc(OC(=O)N(C)C)cc12	RAM inhibit 14 | RAM efflux-def inactive
CN1CCN(c2ccc(/C=C3\C(=O)NC(=S)N(c4cccc(Br)c4)C3=O)o2)CC1	Arbovirus inh 37
O=C1NC(c2cc3ccccc3nc2Cl)Nc2ccccc21 (stereo unspecified)	none
CN(C(=O)Oc1ccc(C(=O)c2ccc(Cl)cc2)cc1)c1ccccc1	RAM inhibit 8.4 (no result: ABCB1 inh)
CC1CCc2c(sc3nc(CSc4n[nH]c(N)n4)[nH]c(=O)c23)C1 (stereo unspecified)	RAM inhibit 12 | RAM efflux-def inactive
CN(C)CC1CSCCC1(O)c1ccccc1 (stereo unspecified)	none
CC(C)[C@H](CN(N=O)[C@@H](Cc1ccccc1)CN(C)N=O)N(CCc1ccccc1)N=O	RAM inhibit 13 | RAM efflux-def inactive
Cc1oc2ccc(OC(=O)N(C)C)cc2c1C(=O)OC(C)C	Arbovirus inh 32
Cc1nn(CCC#N)c2c1P(=S)(N1CCCC1)OC(c1ccc(F)cc1)=N2 (stereo unspecified)	none
CCN1C(=O)/C(=C/c2ccc3c(c2)CCN3CCCCl)C(=O)NC1=S	RAM inhibit 16 | RAM efflux-def inactive
COc1cccc(C2(C#N)CCN(C)CC2)c1	none
CCC(COC(=O)NC)NC(=O)Oc1ccccc1 (stereo unspecified)	none
COc1ccccc1N1CCN(Cc2cc(C)c(C)cc2O)CC1	Arbovirus inh 32
CCOc1cc(C2C(C#N)=C(N)Oc3c2c(=O)oc2ccccc32)ccc1OC(=O)c1cccs1 (stereo unspecified)	RAM inhibit 8.9
Cc1ccc(N2C(=O)NC(=O)/C(=C/c3ccc(-c4ccc(C(=O)O)c(Cl)c4)o3)C2=O)cc1	RAM inhibit 11
Cc1cc(C)n2c(Br)c(CN3CC4CC(C3)c3cccc(=O)n3C4)nc2n1 (stereo unspecified)	none
COc1ccc(CCN(C)Cc2ccc(F)cc2F)cc1OC	Arbovirus inh 71
COC(=O)c1ccc(COc2cc(C)cc3oc(=O)c4c(c23)CCCC4)o1	none
Cc1nn(Cc2ccccc2)c(Cl)c1C(=O)Nc1ccc(OC(F)(F)F)cc1	none
CCOc1ccccc1OCC(=O)Nc1ccc(Cl)cc1C(=O)c1ccccc1	RAM inhibit 9.6
CC(C)OCCCNC(=O)c1c(N)n(Cc2cccs2)c2nc3ccccc3nc12	RAM inhibit 9.3
COc1cccc(Oc2c(C)oc3cc(OC(=O)N(C)C)ccc3c2=O)c1	none
CCCC1COC(Cn2cncn2)(c2ccc(Cl)cc2Cl)O1 (stereo unspecified)	none
COc1ccc(CN2CC3CC(C2)c2cccc(=O)n2C3)cc1OC (stereo unspecified)	none
COc1ccc(NP(=O)(Oc2ccccc2OC)Oc2ccccc2OC)cc1	none
CCC(C)(C)n1nnnc1C(c1cccs1)N1CC=C(c2ccc(F)cc2)CC1 (stereo unspecified)	none
Cc1nn(Cc2ccccc2)c(Cl)c1C(=O)NC1CCCc2ccccc21 (stereo unspecified)	Arbovirus inh 30
COc1ccc(NP(=O)(Oc2ccc(Cl)cc2)Oc2ccc(Cl)cc2)cc1OC	RAM inhibit 9.5
Cc1ccc(-n2cc(CNC(C)Cc3cnccn3)c(-c3cccc(C)c3)n2)cc1 (stereo unspecified)	none
O=C(Nc1ccccc1)c1cccn(Cc2ccccc2)c1=O	RAM inhibit 9.2
CCOCCSc1nc2c(c(-c3cccs3)c1C#N)CC/C2=C/c1cccs1	RAM inhibit 12 | RAM efflux-def inactive
O=C1NC(=S)N(C2CC2)C(=O)/C1=C/c1ccc2c(c1)CCN2CCCCl	none
COC(=O)CC1(CC(=O)OC)C(=O)NC(=O)NC1=O	none
c1ccc(-c2nc(N3CCOCC3)s[n+]2-c2ccccc2)cc1	none
O=P(O)(Oc1ccccc1)OC(c1ccccc1)C(F)(F)F (stereo unspecified)	none
